From paper PMC33344 (BMC Chemical Biology, 2001) come the findings set out here.

Data set [1] can be described thus: Fluorophore spectral analysis. The class given is physicochemical. The conditions noted are these: 10 nM in PBS, pH 7.4. A digest of the protocol: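 Fluorophore-labelled substance P conjugates were analysed in a spectrofluorometer at 10 nM in PBS, pH 7.4, as solvent. Excitation and emission spectra were recorded for each conjugate, and peak wavelengths were read from the curves.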

In data set [2] the target is bullfrog sympathetic ganglia SPR (bfSPR) (Aquarana catesbeiana, UniProt Q98982). Nature of the data set: Whole cell recording of M-type K+ current. The conditions noted are these: for inhibition of IM: single bullfrog sympathetic neurons. The class given is cell-based.
bullfrog sympathetic ganglia SPR (bfSPR), sequence (Q98982 whole entry): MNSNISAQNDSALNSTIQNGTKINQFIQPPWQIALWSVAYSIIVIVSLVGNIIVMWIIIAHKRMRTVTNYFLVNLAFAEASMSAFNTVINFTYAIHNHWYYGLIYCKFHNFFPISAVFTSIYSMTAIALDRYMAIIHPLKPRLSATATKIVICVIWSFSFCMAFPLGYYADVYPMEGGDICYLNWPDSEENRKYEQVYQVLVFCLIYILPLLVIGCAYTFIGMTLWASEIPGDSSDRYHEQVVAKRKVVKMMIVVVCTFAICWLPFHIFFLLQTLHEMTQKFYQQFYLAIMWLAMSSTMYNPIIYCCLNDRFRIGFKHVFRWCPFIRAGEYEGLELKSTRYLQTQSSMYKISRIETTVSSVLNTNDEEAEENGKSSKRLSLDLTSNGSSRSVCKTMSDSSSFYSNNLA

As for “Alexa 488-SP: Substance P with Alexa 488 covalently linked at Lys3; Molecular Probes product S-13426”, in data set [1], the peak excitation is 490 nm and the “peak of the emission curve” value is given as 515 nm. Besides, the “inhibition of IM” value in data set [2] (100 nM, 0.1 µM) is given as “did not inhibit IM”. Besides, the “inhibition of IM” value in data set [2] (1 μM) was “did not inhibit IM”.
For “fluorescein-SP: Substance P with fluorescein covalently linked at Lys3; Molecular Probes product S-13424”, in data set [1], the peak excitation was 495 nm and the “peak of the emission curve” value is 520 nm.
Turning to `CSCC[C@H](NC(=O)[C@H](CC(C)C)NC(=O)CNC(=O)[C@H](Cc1ccccc1)NC(=O)[C@H](Cc1ccccc1)NC(=O)[C@H](CCC(N)=O)NC(=O)[C@H](CCC(N)=O)NC(=O)[C@@H]1CCCN1C(=O)[C@H](CCCCN)NC(=O)[C@@H]1CCCN1C(=O)[C@@H](N)CCCN=C(N)N)C(N)=O` [SP, reference compound], in data set [2] (read-out: inhibition of IM), the inhibition at 0.1 µM is roughly 70%.
